Drawing on ChEMBL document CHEMBL6177921, “Enhancing the antimycobacterial efficacy of pyridine-4-carbohydrazide: linkage to additional antimicrobial agents via oxocarboxylic acids” (RSC Med Chem, 2025), this text covers MIC for eight compounds.

By MIC is commonly meant the least concentration at which growth counts as inhibited.

What all share (type): functional
The subject of assay [1] is Mycobacterium avium. Description: Antimycobacterial activity against INH/RIF/rifabutin/OFX/EMB resistant Mycobacterium avium CNCTC 330/88 assessed as bacterial growth inhibition incubated for 14 days by two-fold serial dilution method. The following applies: CNCTC 330/88, 336 h, time 14 day. In outline:
(§1)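 M. avium CNCTC 330/88 (stock suspension dilution 10−5) grown in Šula's semisynthetic liquid medium; two-fold serial dilutions 1000 to 1 μM from DMSO stocks (final DMSO 1.0% v/v); final load 1.5 × 10^5 CFU mL−1; MIC read visually as lowest concentration giving complete growth inhibition after 14 and 21 days.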

The subject of assay [2] is Pichia kudriavzevii. In words: Antifungal activity against Candida krusei ATCC 6258 measured after 24 to 48 hrs by microdilution broth method. Particulars: time 24-48 hrs. In outline: (§2)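 Yeast broth microdilution per EUCAST, slightly modified. Medium was RPMI-1640 with 2% glucose, MOPS-buffered to pH 7.0. Compounds were tested at 0.98–500 μM with final DMSO ≤1.0% (v/v). Inoculum came from 18–24 h cultures, final ~1–5 × 10^5 CFU mL−1. Plates were incubated statically, dark and humidified, at 35 ± 2 °C. MIC was read visually at 24 and 48 h (no visible growth).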
(In broth dilution the organism is exposed to a series of concentrations in liquid medium.)

Assay [3] relates to Candida parapsilosis. In words: Antifungal activity against Candida parapsilosis ATCC 22019 measured after 24 to 48 hrs by microdilution broth method. Particulars: Lodderomyces parapsilosis, time 24-48 hrs. The method, boiled down: as §2
Assay [4] relates to Mycobacterium kansasii. In words: Antimycobacterial activity against INH/RIF/rifabutin/OFX/EMB Mycobacterium kansasii CNCTC 6509/96 clinical isolate assessed as bacterial growth inhibition incubated for 7 days by two-fold serial dilution method. Particulars: CNCTC 6509/96, 168 h, time 7 day. The method, boiled down: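 Šula's liquid semisynthetic medium; M. kansasii clinical isolate 6509/96 used at stock dilution 10−4, final ~1.5 × 10^5 CFU mL−1. Two-fold dilutions ran 1000–1 μM with final DMSO 1.0% (v/v). MIC was read visually as complete growth inhibition after 7, 14 and 21 days.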

Assay [5] deals with Candida tropicalis. Description: Antifungal activity against Candida tropicalis ATCC 750 measured after 24 to 48 hrs by microdilution broth method. The following applies: time 24-48 hrs. The method, boiled down:
as §2

In assay [6] the test system is Candida tropicalis. Description: Antifungal activity against Candida tropicalis CCM 8264 measured after 24 to 48 hrs by microdilution broth method. Particulars: time 24-48 hrs. In outline:
as §2

Assay [7] has as its system Candida albicans. Description: Antifungal activity against Candida albicans CCM 8320 measured after 24 to 48 hrs by microdilution broth method. Particulars: time 24-48 hrs. In outline:
as §2

Another assay has as its system Aspergillus flavus. Description: Antifungal activity against Aspergillus flavus CCM 8363 measured after 24 to 48 hrs by microdilution broth method. Particulars: time 24-48 hrs. The method, boiled down:
(§3)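 Filamentous fungi tested by broth microdilution per EUCAST with minor changes. Compounds were tested at 0.98–500 μM with final DMSO ≤1.0% (v/v). Plates were incubated statically, dark and humidified, at 35 ± 2 °C for 24 and 48 h. MIC was the lowest concentration showing no visible growth.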

In assay [8] the test system is Mycobacterium avium. Description: Antimycobacterial activity against INH/RIF/rifabutin/OFX/EMB resistant Mycobacterium avium CNCTC 330/88 assessed as bacterial growth inhibition incubated for 21 days by two-fold serial dilution method. Particulars: CNCTC 330/88, 504 h, time 21 day. The method, boiled down:
as §1

In assay [9] the test system is Candida parapsilosis. In words: Antifungal activity against Candida parapsilosis CCM 8260 measured after 24 to 48 hrs by microdilution broth method. Particulars: Lodderomyces parapsilosis, time 24-48 hrs. In outline:
as §2

Assay [10] has as its system Mycobacterium kansasii. In words: Antimycobacterial activity against multi-drug resistant Mycobacterium kansasii clinical isolate CNCTC 6509/96 assessed as bacterial growth inhibition incubated for 21 days by two-fold serial dilution method. Particulars: CNCTC 6509/96, 504 h, time 21 day. The method, boiled down:
(§4)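 M. kansasii clinical isolate 6509/96 (stock dilution 10−4) in Šula's semisynthetic liquid medium; two-fold serial dilutions 1000 to 1 μM, DMSO final 1.0% v/v; final load 1.5 × 10^5 CFU mL−1; MIC read visually as complete growth inhibition at 7, 14 and 21 days.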

For assay [11], the system named is Mycobacterium tuberculosis. Description: Antimycobacterial activity against Mycobacterium tuberculosis H37Rv CNCTC 331/88 assessed as bacterial growth inhibition incubated for 21 days by two fold serial dilution method. Particulars: H37Rv CNCTC 331/88, 504 h, time 21 day.
Assay [12] deals with Pichia kudriavzevii. In words: Antifungal activity against Candida krusei CCM 8271 measured after 24 to 48 hrs by microdilution broth method. Particulars: time 24-48 hrs. The method, boiled down: as §2
The test system of a further assay is Aspergillus fumigatus. Description: Antifungal activity against Aspergillus fumigatus ATCC 204305 measured after 24 to 48 hrs by microdilution broth method. The following applies: time 24-48 hrs. In outline: as §3
For assay [13], the system named is Mycobacterium tuberculosis. Description: Antimycobacterial activity against multidrug sensitive Mycobacterium tuberculosis H37Rv CNCTC 331/88 assessed as bacterial growth inhibition incubated for 14 days by two-fold serial dilution method. Particulars: H37Rv CNCTC 331/88, 336 h, time 14 day.
Assay [14] deals with Mycobacterium kansasii. In words: Antimycobacterial activity against multi-drug resistant Mycobacterium kansasii CNCTC 6509/96 clinical isolate assessed as bacterial growth inhibition incubated for 14 days by two-fold serial dilution method. The following applies: CNCTC 6509/96, 336 h, time 14 day. In outline: as §4
The test system of assay [15] is Candida albicans. In words: Antifungal activity against Candida albicans ATCC 24443 measured after 24 to 48 hrs by microdilution broth method. Particulars: time 24-48 hrs. In outline: as §2
The test system of a further assay is Lichtheimia corymbifera. Description: Antifungal activity against Lichtheimia corymbifera CCM 8077 measured after 24 to 48 hrs by microdilution broth method. Particulars: time 24-48 hrs. In outline: as §3
For assay [16], the system named is Trichophyton interdigitale. In words: Antifungal activity against Trichophyton interdigitale CCM 8377 measured after 24 to 48 hrs by microdilution broth method. The following applies: time 24-48 hrs.
Assay [17] has as its system Trichophyton interdigitale. In words: Antifungal activity against Trichophyton interdigitale ATCC 9533 measured after 24 to 48 hrs by microdilution broth method. The following applies: time 24-48 hrs.

Values after ≈ are worked out from the molar mass of the structure shown.

`C/C(=N\NC(=O)c1ccncc1)C(=O)Nc1ccccc1Oc1ccccc1`: the MIC was at least 1000 µM with Mycobacterium avium [1]; over 500 µM against Pichia kudriavzevii [2]; over 500 µM against Candida parapsilosis [3]; 4 µM (≈ 1.5 µg/mL) with Mycobacterium kansasii [4]; over 500 µM against Candida tropicalis [5]; over 500 µM with Candida tropicalis [6]. Further, the MIC against Candida albicans [7] is over 500 µM; against Aspergillus flavus, over 500 µM; in the assay on Mycobacterium avium [8], at least 1000 µM; against Candida parapsilosis [9], over 500 µM; in the assay on Mycobacterium kansasii [10], 16 µM (≈ 5.99 µg/mL); in [11], 0.5 µM (≈ 0.187 µg/mL). In addition, the minimum inhibitory concentration (MIC) is over 500 µM in the assay with Pichia kudriavzevii [12]; over 500 µM against Aspergillus fumigatus; 0.25 µM (≈ 0.0936 µg/mL) in assay [13]; 8 µM (≈ 3 µg/mL) in the assay on Mycobacterium kansasii [14]; over 500 µM against Candida albicans [15]; over 500 µM against Lichtheimia corymbifera. The minimum inhibitory concentration (MIC) in assay [16] and in assay [17] was over 500 µM each time.

As to `C/C(=N\NC(=O)c1ccncc1)C(=O)Nc1ccc(S(=O)(=O)Nc2ncccn2)cc1`, the minimal inhibitory concentration (MIC) with Mycobacterium avium [1] was 1000 µM (≈ 439 µg/mL); against Pichia kudriavzevii [2], over 500 µM; with Candida parapsilosis [3], over 500 µM; in the assay on Mycobacterium kansasii [4] it was 32 µM (≈ 14.1 µg/mL); against Candida tropicalis [5], over 500 µM; in the assay with Candida tropicalis [6], over 500 µM. Also, the MIC in the assay with Candida albicans [7] was over 500 µM; with Aspergillus flavus, over 500 µM; in the assay on Mycobacterium avium [8] it was at least 1000 µM; in the assay on Candida parapsilosis [9], over 500 µM; with Mycobacterium kansasii [10], 64 µM (≈ 28.1 µg/mL); in assay [11], 2 µM (≈ 0.879 µg/mL). The MIC was over 500 µM against Pichia kudriavzevii [12]; over 500 µM against Aspergillus fumigatus; 2 µM (≈ 0.879 µg/mL) in assay [13]; 64 µM (≈ 28.1 µg/mL) with Mycobacterium kansasii [14]; over 500 µM in the assay with Candida albicans [15]; over 500 µM against Lichtheimia corymbifera. Further, the minimal inhibitory concentration (MIC) in assay [16] and in [17] was over 500 µM in each case.

For `Nc1ccc(S(=O)(=O)Nc2ccc(Oc3ccccc3)cc2)cc1`, the MIC with Mycobacterium avium [1] came to 1000 µM (≈ 340 µg/mL); in the assay with Mycobacterium kansasii [4] it was 250 µM (≈ 85.1 µg/mL); in the assay on Mycobacterium avium [8], 1000 µM (≈ 340 µg/mL); in the assay on Mycobacterium kansasii [10], 500 µM (≈ 170 µg/mL); in assay [11], 500 µM (≈ 170 µg/mL); in assay [13] it was 500 µM (≈ 170 µg/mL). In the assay with Mycobacterium kansasii [14], the MIC came to 500 µM (≈ 170 µg/mL).

In the case of `O=C(/C=N/NC(=O)c1ccncc1)Nc1ccc(S(=O)(=O)Nc2ncccn2)cc1`, the MIC with Mycobacterium avium [1] stood at 500 µM (≈ 213 µg/mL); in the assay on Mycobacterium kansasii [4], 8 µM (≈ 3.4 µg/mL); with Mycobacterium avium [8], 500 µM (≈ 213 µg/mL); with Mycobacterium kansasii [10], 16 µM (≈ 6.81 µg/mL); in [11], 2 µM (≈ 0.851 µg/mL); in [13], 1 µM (≈ 0.425 µg/mL). Besides, in the assay with Mycobacterium kansasii [14], the minimum inhibitory concentration (MIC) came to 16 µM (≈ 6.81 µg/mL).

`Cc1cc(C)nc(NS(=O)(=O)c2ccc(NC(=O)/C=N/NC(=O)c3ccncc3)cc2)n1`: the MIC was 1000 µM (≈ 453 µg/mL) in the assay with Mycobacterium avium [1]; 8 µM (≈ 3.63 µg/mL) with Mycobacterium kansasii [4]; at least 1000 µM in the assay on Mycobacterium avium [8]; 16 µM (≈ 7.26 µg/mL) in the assay on Mycobacterium kansasii [10]; 2 µM (≈ 0.907 µg/mL) in assay [11]; 1 µM (≈ 0.453 µg/mL) in [13]. Besides, in the assay on Mycobacterium kansasii [14], the MIC came out at 16 µM (≈ 7.26 µg/mL).

Turning to `Nc1ccc(S(=O)(=O)Nc2ccc(Oc3ccc(Cl)cc3)c(Cl)c2)cc1`, the MIC (with Mycobacterium avium [1]; with Mycobacterium kansasii [4]; in the assay with Mycobacterium avium [8]; with Mycobacterium kansasii [10]; in assay [11]; in assay [13]) was 125 µM (≈ 51.2 µg/mL) throughout. For the same compound, the MIC with Mycobacterium kansasii [14] turned out to be 125 µM (≈ 51.2 µg/mL).

With `C/C(=N\NC(=O)c1ccncc1)C(=O)Nc1ccc(NC(=O)/C(C)=N/NC(=O)c2ccncc2)cc1`, the MIC in the assay on Mycobacterium avium [1] worked out at 250 µM (≈ 122 µg/mL); in the assay with Mycobacterium kansasii [4], 250 µM (≈ 122 µg/mL); in the assay with Mycobacterium avium [8], 250 µM (≈ 122 µg/mL); in the assay on Mycobacterium kansasii [10] it was 250 µM (≈ 122 µg/mL); in assay [11], 64 µM (≈ 31.1 µg/mL); in assay [13] it was 64 µM (≈ 31.1 µg/mL). Further, in the assay on Mycobacterium kansasii [14], the MIC came out at 250 µM (≈ 122 µg/mL).

Turning to `COC(=O)c1ccc(NS(=O)(=O)c2ccc(N)cc2)cc1O`, the minimal inhibitory concentration (MIC) was over 1000 µM in the assay on Mycobacterium avium [1]; 1000 µM (≈ 322 µg/mL) with Mycobacterium kansasii [4]; over 1000 µM with Mycobacterium avium [8]; over 1000 µM with Mycobacterium kansasii [10]; 250 µM (≈ 80.6 µg/mL) in assay [11]; 250 µM (≈ 80.6 µg/mL) in assay [13]. The MIC in the assay on Mycobacterium kansasii [14] was over 1000 µM.
